Screening results as filed in PubChem BioAssay.
In the library only some 2.6% were active in any assay of this set; here they are far more common.
SENP7 block: inhibitors of human SENP7 protease. Q9BQF6. recombinant SENP7, Z-RLRGG-aminoluciferin luminescence, 40 min. inhibition, % at 5 µM. 1.5% of 330,000 active. AID 434973;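 active = inhibition above about 50% at the single test dose, limit read from the data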
SENP1 FRET inh: inhibitors of human SENP1 SUMO protease catalytic domain | Q9P0U3 | recombinant SENP1 catalytic domain, CyPet-SUMO1-YPet FRET cleavage | inhibition, % at 10 µM | 0.21% of 360,000 active | AID 624204;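 active = inhibition at least 30% at 10 µM, raw YFP signal under a set limit, fluorescence ratio 0.5 to 1.5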
Target sequence (Q9P0U3 419-644 limits assumed): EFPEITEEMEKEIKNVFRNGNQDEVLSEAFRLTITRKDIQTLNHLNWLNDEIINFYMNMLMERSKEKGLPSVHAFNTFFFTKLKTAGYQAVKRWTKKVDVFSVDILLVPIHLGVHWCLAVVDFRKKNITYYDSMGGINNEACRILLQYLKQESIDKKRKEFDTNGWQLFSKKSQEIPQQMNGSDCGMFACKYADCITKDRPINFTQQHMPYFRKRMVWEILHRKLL
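Test system: recombinant human SENP1 catalytic domain, His6-tagged / Medium: pH 8 Tris buffer with EDTA, NaCl, BME, BSA, NP40, catalase / Also added: SUMO1 FRET substrate flanked by Cypet and Ypet, 25 nM / Times: 50 min reaction at room temperature / Signal: FRET, CFP and YFP emission / Control set: no-enzyme low control and enzyme-plus-DMSO high control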
SENP6 block: blocks the human protease SENP6 | 1.8% of 330,000 active | Q9GZR1 | Recombinant SENP6 catalytic domain, aminoluciferin luminescence | inhibition, % at 10 µM;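 active = inhibition above about 50% at the single tested dose, limit read from the data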
SENP8 block-1: blocks the human protease SENP8; inhibition, % at 10 µM; Q96LD8; 1.2% of 330,000 active; purified SENP8, Z-RLRGG-aminoluciferin cleavage, luminescence; AID 2540; in the data active = inhibition above about 50%
Target sequence (Q96LD8 whole entry, looked up): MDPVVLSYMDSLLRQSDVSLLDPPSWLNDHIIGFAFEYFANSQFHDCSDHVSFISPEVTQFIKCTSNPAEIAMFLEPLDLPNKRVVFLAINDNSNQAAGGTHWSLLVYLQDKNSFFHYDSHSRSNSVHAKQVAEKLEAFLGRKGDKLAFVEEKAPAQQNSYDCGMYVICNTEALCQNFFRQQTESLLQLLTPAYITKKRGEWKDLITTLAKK
SENP8 block-2: inhibitors of human SENP8 protease | inhibition, % at 20 µM | 0.64% of 360,000 active | Q96LD8 | recombinant SENP8, Nedd8 substrate fluorescence; in the data active = inhibition mostly above about 40%, no sharp cut-off; inactive = mostly below about 27%
Platelet DG rel: platelet dense granule release activity | human platelet-rich plasma, SFLLRN dense granule ATP release, luminescence | inhibition, %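 (compounds screened at 7.5 µM in platelet-rich plasma)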 | 0.22% of 300,000 active;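 active = mean replicate score, as percent of positive control, at or above 50; inconclusive = mean below 50 but at least one replicate at or above 50; inactive = mean and every replicate below 50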
A number is an active result; . = inactive; ? = inconclusive; / = not tested or not shown.

SMILES	SENP7 block	SENP1 FRET inh	SENP6 block	SENP8 block-1	SENP8 block-2	Platelet DG rel
CCc1ccc(/C=C2\SC(=S)N(CCCC(=O)N3CCN(C)CC3)C2=O)cc1	/	.	/	/	41	/
CCN(CC)C(=O)CSc1ncnc2c(-c3ccc(OC)cc3)nsc12	.	/	51	52	/	?
Cc1cc(C)c2c(n1)SCC(=O)N2CC(=O)Nc1cc(F)ccc1F	.	.	.	.	.	.
COc1ccc(OC)c(-n2c(=S)[nH]c3cc(C(=O)N4CCN(c5ccccc5)CC4)ccc3c2=O)c1	.	.	.	.	.	.
CCOc1ccc(S(=O)(=O)Nc2cccc(C(=O)NCC(c3ccc(OC)cc3)N3CCOCC3)c2)cc1 (stereo not drawn)	.	.	.	.	.	.
O=[N+]([O-])c1cc(/C=N/N2CCOCC2)cs1	.	.	.	.	.	.
Cc1csc2ncc(C(=O)NCc3ccccn3)c(=O)n12	.	.	.	.	.	.
Cc1cc(C)c2cc3c(N)c(C(=O)N4CCc5ccccc5C4)sc3nc2c1	.	.	.	.	.	.
O=C1NCCCC1C(=O)N/N=C/c1cc([N+](=O)[O-])ccc1O (stereo not drawn)	.	.	.	.	44.7	.
O=C(/C=C/c1cccs1)N1CCc2ccccc21	97.8	.	.	93.4	.	.
COc1ccc(NC(=O)c2nc3nc(C)cc(C(F)F)n3n2)cc1OC	.	.	.	.	.	68
Cc1cc(C=O)c(C)n1-c1ccc(NC2CCCC2)c([N+](=O)[O-])c1	.	.	.	.	42	.
COc1ccc(NC(=S)N2CCN(c3ccc4c(c3)C3CCN(C(=O)OCc5ccccc5)C4C3)CC2)c(OC)c1 (stereo not drawn)	/	.	/	/	.	/
COc1cccc(C2CC(c3cccs3)=NN2C(=O)CSC2=NN3CCCC(=O)N=C3S2)c1OC (stereo not drawn)	.	.	.	.	.	.
CCc1ccc2c(c1)c(N=NC1=NC(=O)CS1)c(O)n2CC	.	.	.	.	42	.
COC(=O)c1ccccc1NC(=O)Nc1ccc(C(=O)N2CCCC2)cc1	.	.	.	.	.	.
CN(Cc1ccc(C(F)(F)F)cc1)C(=O)[C@H]1O[C@@H](n2ccc(=O)[nH]c2=O)[C@H](O)[C@@H]1O	/	.	/	/	.	/
CC(C)c1ccc(C2CC(=O)N3CN(C)CSC3=C2C#N)cc1 (stereo not drawn)	.	.	.	.	.	.
CCOc1ccccc1C=C1SC(=S)N(CC)C1=O	/	.	/	/	35.6	/
COC(=O)C1(C(F)(F)F)N=C2Sc3ccccc3N2C(N2CCOCC2)=N1 (stereo not drawn)	.	.	.	.	.	105
O=C(Nc1cccc2ncccc12)c1cc2ccccc2o1	.	.	.	.	.	.
CCc1sc(C(=O)Nc2ccc(NC(C)=O)cc2)cc1C	.	.	.	.	.	.
COc1ccc(N2CCN(C(=O)COC(=O)c3ccc(CSC)o3)CC2)cc1	.	.	.	.	.	/
O=C(NC1CCCCC1)c1nc(C2CCNCC2)oc1-c1ccccc1	/	.	/	/	.	/
COC(=O)c1sc(NC(=O)c2c(OC)cccc2OC)c(C#N)c1C	.	.	.	.	.	.
SMILES	SENP7 block	SENP1 FRET inh	SENP6 block	SENP8 block-1	SENP8 block-2	Platelet DG rel
CCCOc1ccc(-c2nc(-c3ccc([N+](=O)[O-])cc3)cs2)cc1	.	.	.	.	.	.
COc1ccccc1NC(=O)Nc1ccc(C(=O)N2CCCCC2)cc1	97.4	.	95.8	91.4	.	92.2
CC(=O)NC1=C(NC2CCS(=O)(=O)C2)C(=O)c2ccccc2C1=O (stereo not drawn)	.	.	.	.	46	.
O=C(Nc1ccccc1)Nc1ccc2nnsc2c1	63	.	54	.	.	.
CN(C)/N=C/C=C1\CC/C(=C\c2ccc(F)c(F)c2)C1=O	.	.	.	.	51.5	.
C[C@@H](C(=O)N1CCN(Cc2ccc3c(c2)OCO3)CC1)n1nnc2ccccc2c1=O	.	.	.	.	.	.
COC(=O)[C@@]1(Cc2ccc(F)cc2)[C@H]2c3cc(C(=O)N(C)C)n(Cc4ccc(C)o4)c3C[C@H]2CN1C(=O)c1ccccc1	/	.	/	/	.	/
Cc1cccc(C)c1NC(=O)C(c1ccccc1OC(F)(F)F)N1CCC(c2ccccc2)CC1 (stereo not drawn)	/	.	/	/	.	/
Cn1cccc1/C=C1\SC(=Nc2ccc(O)cc2)NC1=O	.	.	.	.	.	.
Cc1nc(NCCOc2ccccc2)sc1C(=O)Nc1ccccc1	84.0	.	75.9	62.6	.	.
